{"data": "Published values collected from several papers", "gag-pol reverse transcriptase": "Gag-Pol polyprotein, reverse transcriptase (gag-pol, Human immunodeficiency virus 1, UniProt P03366)", "gyrA": "DNA gyrase subunit A (gyrA, Escherichia coli K-12, UniProt P0AES4)", "PTK2B": "Protein-tyrosine kinase 2-beta (PTK2B, Homo sapiens, UniProt Q14289)", "PDE2A": "cGMP-dependent 3',5'-cyclic phosphodiesterase (PDE2A, Homo sapiens, UniProt O00408)", "PRMT6": "Protein arginine N-methyltransferase 6 (PRMT6, Homo sapiens, UniProt Q96LA8)", "note": "Protocols differ between the studies behind these lines."}
{"Compound": "COc1ccc2c(Oc3ccc4c(C(=O)Nc5ccccc5N)cccc4c3)ccnc2c1", "target": "Insulin-like growth factor 1 receptor (IGF1R, Homo sapiens, UniProt P08069)", "observed": "enzyme activity", "mode": "inhibitor", "IC50 [nM]": "> 500"}
{"Compound": "N#Cc1ccc(Nc2nc(N)cc(Oc3c(F)cc(-c4cccc(F)c4)cc3F)n2)cc1", "target": "gag-pol reverse transcriptase", "observed": "enzyme activity", "mode": "inhibitor", "IC50 [nM]": 70}
{"Compound": "CC(C)Oc1c(NC(=O)c2ccc(NC(=O)[C@H](CC(N)=O)NC(=O)c3ccc(NC(=O)CCc4ccc(C#N)cc4)cc3)cc2)ccc(C(=O)Nc2ccc(C(=O)O)cc2)c1O", "target": "gyrA", "observed": "enzyme activity", "mode": "inhibitor", "IC50 [nM]": 1000}
{"Compound": "COc1ccc(-c2oc3ncnc(NCc4ccccc4)c3c2-c2ccc(OC)cc2)cc1", "target": "Receptor tyrosine-protein kinase erbB-2 (ERBB2, Homo sapiens, UniProt P04626, D769Y)", "observed": "enzyme activity", "mode": "inhibitor", "method": "radiometric", "IC50 [nM]": 790}
{"Compound": "CC(C)Oc1c(NC(=O)c2ccc(NC(=O)[C@H](CC(N)=O)NC(=O)c3ccc(NC(=O)c4ccc(C#N)nc4)cc3)cc2)ccc(C(=O)Nc2ccc(C(=O)O)cc2)c1O", "target": "gyrA", "observed": "enzyme activity", "mode": "inhibitor", "IC50 [nM]": 500}
{"Compound": "C[C@H]1Oc2cc(cnc2N)-c2c(nn(C)c2C#N)CN(C)C(=O)c2ccc(F)cc21", "target": "PTK2B", "observed": "enzyme activity", "mode": "inhibitor", "method": "radiometric", "IC50 [nM]": 5.9}
{"Compound": "Cc1cc(C)cc(S(=O)(=O)c2c(C(=O)NCCCCNS(=O)(=O)c3cccs3)[nH]c3ccc(Cl)cc23)c1", "target": "gag-pol reverse transcriptase", "observed": "enzyme activity", "mode": "inhibitor", "method": "ELISA", "IC50 [nM]": 190}
{"Compound": "COc1cc(C(=O)Nc2ccc(C(=O)N[C@@H](CC(N)=O)C(=O)Nc3ccc(C(=O)Nc4ccc(C(=O)Nc5ccc(C(=O)O)cc5)c(O)c4OC(C)C)cc3)cc2)ccc1C#N", "target": "gyrA", "observed": "enzyme activity", "mode": "inhibitor", "IC50 [nM]": 1800}
{"Compound": "N#Cc1ccc(Nc2nc(N)cc(Oc3ccc(-c4cccc(F)c4)cc3)n2)cc1", "target": "gag-pol reverse transcriptase", "observed": "enzyme activity", "mode": "inhibitor", "IC50 [nM]": 330}
{"Compound": "NC(=O)c1ccc[n+]([C@@H]2O[C@H](COP(=O)([O-])OP(=O)(O)OC[C@H]3O[C@@H](n4cnc5c(N)ncnc54)[C@H](O)[C@@H]3O)[C@@H](O)[C@H]2O)c1", "target": "Protein mono-ADP-ribosyltransferase PARP12 (PARP12, Homo sapiens, UniProt Q9H0J9)", "observed": "enzyme activity", "mode": "inhibitor", "IC50 [nM]": 73000}
{"Compound": "CCn1ncc2c1-c1cnc(N)c(c1)O[C@H](C)c1cc(F)ccc1-c1nn(C)nc1C2", "target": "PTK2B", "observed": "enzyme activity", "mode": "inhibitor", "method": "radiometric", "IC50 [nM]": 14}
{"Compound": "C=CC(=O)Nc1cc(Nc2nccc(Nc3cc(Cl)c(F)cc3C(C)(C)O)n2)c(OC)cc1N1CC[C@@H](N(C)C)C1", "target": "Receptor tyrosine-protein kinase erbB-2 (ERBB2, Homo sapiens, UniProt P04626)", "observed": "enzyme activity", "mode": "inhibitor", "setting": "with preincubation", "IC50 [nM]": 392}
{"Compound": "CC(C)Oc1c(NC(=O)c2ccc(NC(=O)[C@H](CC(N)=O)NC(=O)c3ccc(NC(=O)C(C)Sc4ccc(C#N)cc4)cc3)cc2)ccc(C(=O)Nc2ccc(C(=O)O)cc2)c1O (some centres unmarked)", "target": "gyrA", "observed": "enzyme activity", "mode": "inhibitor", "IC50 [nM]": 800}
{"Compound": "Cc1cc(C)cc(S(=O)(=O)c2c(C(=O)NCCNS(=O)(=O)c3ccc([N+](=O)[O-])cc3)[nH]c3ccc(Cl)cc23)c1", "target": "gag-pol reverse transcriptase", "observed": "enzyme activity", "mode": "inhibitor", "method": "ELISA", "IC50 [nM]": 100}
{"Compound": "COc1ccc(C2=NN(C3CCCCCC3)C(=O)[C@@H]3CC=CC[C@H]23)cc1-c1ccc(C(N)=O)cc1 (relative stereo)", "target": "PDE2A", "observed": "enzyme activity", "mode": "inhibitor", "IC50 [nM]": 3980}
{"Compound": "Cc1cc(C)cc(S(=O)(=O)c2c(C(=O)NCCCCCNS(=O)(=O)c3ccc(F)cc3)[nH]c3ccc(Cl)cc23)c1", "target": "gag-pol reverse transcriptase", "observed": "enzyme activity", "mode": "inhibitor", "method": "ELISA", "IC50 [nM]": 150}
{"Compound": "CC(C)Oc1c(NC(=O)c2ccc(NC(=O)[C@H](CC(N)=O)NC(=O)c3ccc(NC(=O)c4cccc([N+](=O)[O-])c4)cc3)cc2)ccc(C(=O)Nc2ccc(C(=O)O)cc2)c1O", "target": "gyrA", "observed": "enzyme activity", "mode": "inhibitor", "IC50 [nM]": 2200}
{"Compound": "COc1ncc(CNc2c(CO)cnc3c(C4CC4)cc(C#N)cc23)cc1Cl", "target": "PDE2A", "observed": "enzyme activity", "mode": "inhibitor", "IC50 [nM]": "> 10000"}
{"Compound": "O=C(Nc1cccc2[nH]ccc12)c1ccc(F)cc1", "target": "Alpha-synuclein, monomer (SNCA, Homo sapiens, UniProt P37840)", "observed": "amyloid aggregation", "mode": "inhibitor", "method": "fluorescence", "IC50 [nM]": "~11600"}
{"Compound": "Cc1cc(C)cc(S(=O)(=O)c2c(C(=O)NCCCNS(=O)(=O)c3ccccc3)[nH]c3ccc(Cl)cc23)c1", "target": "gag-pol reverse transcriptase", "observed": "enzyme activity", "mode": "inhibitor", "method": "ELISA", "IC50 [nM]": 84}
{"Compound": "O=C1N=C(Nc2ccccc2)S/C1=C\\c1ccccc1OCc1cn(Cc2ccc(Cl)cc2)nn1", "target": "Aldo-keto reductase family 1 member A1 (AKR1A1, Homo sapiens, UniProt P14550)", "observed": "enzyme activity", "mode": "inhibitor", "method": "absorbance", "pH": "pH 6.2", "IC50 [nM]": 54000}
{"Compound": "N#Cc1ccc(Nc2nc(N)cc(Oc3c(F)cc(-c4ccccc4F)cc3F)n2)cc1", "target": "gag-pol reverse transcriptase", "observed": "enzyme activity", "mode": "inhibitor", "IC50 [nM]": 40}
{"Compound": "CC(C)Oc1c(NC(=O)c2ccc(NC(=O)[C@H](CC(N)=O)NC(=O)c3ccc(NC(=O)c4ccc(C#N)c(Cl)c4)cc3)cc2)ccc(C(=O)Nc2ccc(C(=O)O)cc2)c1O", "target": "gyrA", "observed": "enzyme activity", "mode": "inhibitor", "IC50 [nM]": 100}
{"Compound": "Cc1cc(C)cc(S(=O)(=O)c2c(C(=O)NCCCCCNS(=O)(=O)c3ccc(Cl)cc3)[nH]c3ccc(Cl)cc23)c1", "target": "gag-pol reverse transcriptase", "observed": "enzyme activity", "mode": "inhibitor", "method": "ELISA", "IC50 [nM]": 120}
{"Compound": "N#Cc1ccc(COc2cccc(C3CCN(Cc4nc5ccc(C(=O)O)cc5n4C[C@@H]4CCO4)CC3)n2)c(F)c1", "target": "Gastric inhibitory polypeptide receptor (GIPR, Homo sapiens, UniProt P48546)", "observed": "cAMP", "mode": "antagonist", "IC50 [nM]": "> 10000"}
{"Compound": "CC(=O)N[C@@H]1[C@@H](O)[C@H](O)[C@@H](CO)S[C@@H]1OP(=O)(O)OP(=O)(O)OC[C@H]1O[C@@H](n2ccc(=O)[nH]c2=O)[C@H](O)[C@@H]1O", "target": "UDP-N-acetylglucosamine--peptide N-acetylglucosaminyltransferase 110 kDa subunit (OGT, Homo sapiens, UniProt O15294)", "observed": "enzyme activity", "mode": "inhibitor", "IC50 [nM]": 78800}
{"Compound": "N#Cc1ccc(Nc2nc(N)cc(Oc3ccc(-c4ccccc4F)cc3)n2)cc1", "target": "gag-pol reverse transcriptase", "observed": "enzyme activity", "mode": "inhibitor", "IC50 [nM]": 260}
{"Compound": "CC1(C)C(/C=C/C=C2/N(CCCc3ccccc3)c3ccc(Cl)cc3C2(C)C)=[N+](CCCc2ccccc2)c2ccc(Cl)cc21", "target": "PRMT6", "observed": "enzyme activity", "mode": "inhibitor", "method": "radiometric", "IC50 [nM]": 1660}
{"Compound": "Cc1cc(C)cc(S(=O)(=O)c2c(C(=O)NCCCCCNS(=O)(=O)c3cccs3)[nH]c3ccc(Cl)cc23)c1", "target": "gag-pol reverse transcriptase", "observed": "enzyme activity", "mode": "inhibitor", "method": "ELISA", "IC50 [nM]": 220}
{"Compound": "N#Cc1ccc(Nc2nc(N)cc(Oc3c(F)cc(-c4ccccc4C#N)cc3F)n2)cc1", "target": "gag-pol reverse transcriptase", "observed": "enzyme activity", "mode": "inhibitor", "IC50 [nM]": 30}
{"Compound": "Cc1cc(C)cc(S(=O)(=O)c2c(C(=O)NCCNS(=O)(=O)c3cccc(F)c3)[nH]c3ccc(Cl)cc23)c1", "target": "gag-pol reverse transcriptase", "observed": "enzyme activity", "mode": "inhibitor", "method": "ELISA", "IC50 [nM]": 83}
{"Compound": "CCCCN1/C(=C/C=C/c2sc3ccc(Br)cc3[n+]2CCCC)Sc2ccc(Br)cc21", "target": "PRMT6", "observed": "enzyme activity", "mode": "inhibitor", "method": "radiometric", "IC50 [nM]": 3150}
{"Compound": "Cc1cc(C)cc(S(=O)(=O)c2c(C(=O)NCCCCNS(=O)(=O)c3ccccc3)[nH]c3ccc(Cl)cc23)c1", "target": "gag-pol reverse transcriptase", "observed": "enzyme activity", "mode": "inhibitor", "method": "ELISA", "IC50 [nM]": 130}
{"Compound": "COc1cc(C[C@H]2C(=O)OC[C@@H]2Cc2ccc(OC)c(OC)c2)ccc1O", "target": "PDE2A", "observed": "enzyme activity", "mode": "inhibitor", "IC50 [nM]": "> 20000"}
{"Compound": "N#Cc1ccc(Nc2nc(N)cc(Oc3ccc(-c4ccc(F)cc4)cc3)n2)cc1", "target": "gag-pol reverse transcriptase", "observed": "enzyme activity", "mode": "inhibitor", "IC50 [nM]": 200}
{"Compound": "CC(C)Oc1c(NC(=O)c2ccc(NC(=O)[C@H](CC(N)=O)NC(=O)c3ccc(NC(=O)c4ccc(N)cc4)cc3)cc2)ccc(C(=O)Nc2ccc(C(=O)O)cc2)c1O", "target": "gyrA", "observed": "enzyme activity", "mode": "inhibitor", "IC50 [nM]": 26800}
{"Compound": "N#Cc1ccc(Nc2nc(N)cc(Oc3ccc(-c4ccc(C#N)c(F)c4)cc3F)n2)cc1", "target": "gag-pol reverse transcriptase", "observed": "enzyme activity", "mode": "inhibitor", "IC50 [nM]": 70}
{"Compound": "Cc1nccc2c1c(=O)n(C)c1cc(OC[C@@H](N)CC(C)C)c(C#N)cc21", "target": "Alpha-2A adrenergic receptor (ADRA2A, Homo sapiens, UniProt P08913)", "observed": "cell-free assay", "IC50 [nM]": "> 30000"}
{"Compound": "CC(C)Oc1c(NC(=O)c2ccc(NC(=O)[C@H](CC(N)=O)NC(=O)c3ccc(NC(=O)c4cc(C#N)cn4C)cc3)cc2)ccc(C(=O)Nc2ccc(C(=O)O)cc2)c1O", "target": "gyrA", "observed": "enzyme activity", "mode": "inhibitor", "IC50 [nM]": 700}
{"Compound": "N#Cc1ccc(Nc2nc(N)cc(Oc3ccc(-c4ccccc4F)cc3F)n2)cc1", "target": "gag-pol reverse transcriptase", "observed": "enzyme activity", "mode": "inhibitor", "IC50 [nM]": 50}
{"Compound": "NCc1ccccc1", "target": "Secernin-3 (Homo sapiens, UniProt Q0VDG4)", "observed": "enzyme activity", "mode": "inhibitor", "setting": "lysate", "IC50 [nM]": "> 300000"}
